Measured values: ChEMBL document CHEMBL4513216, “Probing the Open Global Health Chemical Diversity Library for Multistage-Active Starting Points for Next-Generation Antimalarials” (ACS Infect Dis, 2020)

Test: Toxicity liver stage against HepG2, at 10uM
Format: cell-based
Parameters: test concentration 10 uM, cell line HepG2-A16-CD81EGFP
Conditions: human, HepG2-A16-CD81EGFP cells; read-out: INHIBITION
Procedure, shortened: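 Uninfected HepG2-A16-CD81EGFP cells, 3 × 10^3 per well, 1536-well, plated on prespotted compound at 10 μM final, parasite-free screening media added to match infected plates; puromycin 10 μM positive, DMSO 0.5% negative; run in parallel with 48 h PbLuc assay at 37 °C, 5% CO2; viability by CellTiter-Glo luminescence, normalized to controls.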

Structure (SMILES) | cytotoxicity at 10 µM
CCCOc1cc(F)ccc1NC(=O)NCc1noc(C)n1 | 7.83%
O=C(NC1CC1)C1CNCCN1C(=O)COc1ccc2c(c1)OCO2 (stereo unspecified) | -1.74%
COc1cccc2[nH]cc(CCNC(=O)N3CCOCC3C3CC3)c12 (stereo unspecified) | 12.1%
COCCCNc1cc(C(=O)N2CCOCC2)ccc1C | 7.1%
COC1CCCN(C(=O)c2sc(CC(C)C)nc2C)C1 (stereo unspecified) | 10.9%
CNC(=O)CS(=O)(=O)Cc1coc(-c2cccc(F)c2)n1 | 1.28%
CCOc1cc(C)nc(N2CCN(Cc3nccn3C)CC2)n1 | -4.04%
CN(Cc1cc(F)ccc1F)CC(C)(CO)CO | -5.38%
Cc1nc[nH]c1CN1C[C@H]2CC[C@@H](C1)N(C(=O)c1cnn(C)c1)C2 | 2.42%
O=C(NCCNCC1CNc2ccnn2C1)c1ccc(F)cc1 (stereo unspecified) | -8.75%
CS(=O)(=O)N1CCCC(C(=O)N2CCOc3ccccc32)C1 (stereo unspecified) | 0.421%
CCOc1cc(C(=O)N2CCCC(c3noc(CC)n3)C2)ccn1 (stereo unspecified) | -3.65%
CC(C)(C)C(NCC(=O)N1CCNC(=O)C1)c1ccccc1 (stereo unspecified) | -10.7%
CCNC(=O)c1ccnc(NCC2COc3cc(OC)ccc3C2)c1 (stereo unspecified) | 0.145%
O=C(Cc1ccc2c(c1)OCCO2)NC1CCCCC1 | -12.3%
O=C1C[C@@H]2CC[C@H](CN1)N2C1CCOCC1 | -5.1%
O=C1C[C@H]2[C@@H](CCN2C(=O)Cc2cccs2)N1Cc1ccncc1 | 6.12%
Cc1cnn(CCNCc2csc(-c3ccsc3)n2)c1 | -6.75%
CN(CCO)CC1COCCN1C(=O)C1CCCCC1 (stereo unspecified) | -4.52%

Structure (SMILES) | cytotoxicity at 10 µM
COCc1ccccc1CNCc1c(C)nn(C)c1N(C)C | -8.45%
CC1=C[C@@H](CNS(C)(=O)=O)[C@H](C(C)C)C[C@H]1CC(=O)NCCN(C)C | 0.559%
O=C(Nc1nc2c(s1)CCC2)c1cccnc1N1CCOCC1 | 8.5%
CCC1CN(C(=O)c2csc3nc(-c4ccc(Cl)cc4)cn23)CCN1 (stereo unspecified) | 1.6%
O=C1C[C@H]2[C@H](CCN2C(=O)c2cc[nH]n2)N1Cc1cccnc1 | 3.03%
CCN(CCn1cccn1)Cc1nc(-c2ccoc2)oc1C | -5.48%
Cc1nc(O)cc(CN2CC=C(c3cnn(C(C)(C)C)c3)CC2)n1 | -7.17%
CCCC(=O)NCC(=O)NC(c1ccc(Cl)cc1)C(F)(F)F (stereo unspecified) | -3.63%
O=C(CNC1CCc2ncnn2C1)NCCc1cccs1 (stereo unspecified) | -10.9%
CC(C)(C)n1ncc2c1NC(=O)CC2c1ccc(C(=O)O)cc1 (stereo unspecified) | 2.08%
Cc1nc(CCNC(=O)NC(C)c2ccc3c(c2)OCCO3)cs1 (stereo unspecified) | -1.18%
COc1ccc2nc(CNC(=O)c3cc(C(C)C)on3)[nH]c2c1 | 0.0964%
CNC(=O)CS(=O)(=O)Cc1cc(Cl)c2c(c1)OCCO2 | -4.17%
CNCCCNC1CCN(c2ccc(-n3ccnc3)cc2)CC1 | -3.03%
CS(=O)(=O)CCC(=O)N(CCc1cccc(F)c1)C1CC1 | -5.82%
COCC[C@]1(O)CCN(C2CCN(C(=O)C3CCC3)CC2)C[C@H]1C | 0.866%
CN1C(=O)C2(CCN(C(=O)C3CCOCC3)CC2)c2ccccc21 | 2.5%
COCc1cc(NCCCSc2nnc(C)s2)ncn1 | 11.6%
CC(=O)N(Cc1noc(C2CC2)n1)C1CCN(Cc2cccnc2)C1 (stereo unspecified) | -3.36%

Structure (SMILES) | cytotoxicity at 10 µM
Cc1ccc(-c2ncc(CN3CCN(C(=O)N(C)C)CC3)s2)o1 | -3.25%
Cc1ccc(-c2cc(CNC(=O)N3CCCN(C)CC3)on2)cc1 | -5.19%
CC(C)=CCN1CCC2(CC1)CC(=O)N(Cc1cc(F)cc(F)c1)C2 | 0.308%
CCCn1cc(NC(=O)NCC2CCS(=O)(=O)C2)nn1 (stereo unspecified) | 0.186%
COc1ncccc1C(=O)NCCn1nc(C)ccc1=O | -7.69%
COc1ccncc1NCc1ccsc1 | 19%
Cc1nc(CN2C(=O)CCC23CCN(c2ncccc2C)CC3)cs1 | -2.07%
COc1cc2nc(C)n(CC(=O)NCCN(C)C)c(=O)c2cc1OC | -7.18%
Cc1ccc(N2CCCC(NCC(=O)Nc3cc(C)nn3C)C2)nn1 (stereo unspecified) | -1.18%
COc1ccccc1C(=O)Nc1c(F)c(C(=O)NC2CCCC2)nn1C | -10.8%
CC(=O)c1cc(CN2C[C@@H](CN3CCCC3)[C@@H](CO)C2)n(C)c1 | 4.92%
CCC(CC)c1nnc(NC(=O)N2CCC(C(N)=O)CC2)s1 | 8.26%
Cc1nc2ccc(C(=O)N3CCN(CCO)[C@@H]4CS(=O)(=O)C[C@@H]43)cc2o1 | -1.32%
CN1CC(=O)N(c2cccc(F)c2)CC12CCN(Cc1ccco1)C2 (stereo unspecified) | 4.06%
CCN(CCc1nccs1)C(=O)c1ncoc1C | 11.3%
O=C(Nc1cccnc1)Nc1cccc(CN2CCC(O)CC2)c1 | -4.06%
O=C(c1cnn2c1OCCC2)N1CCC2(CC1)OCCO2 | 7.91%
C=C(C)CN1CCC(NC(=O)c2scnc2C)CC1 | -6.35%
